Tested on: MS2 coat protein
Assay: apparent Kd, MS2 coat protein; higher = weaker binding; RNA-MaP array; FMN 200 µM where present
Outline: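 Stalled E. coli RNA polymerase transcribed the designs on Illumina sequencing-chip clusters. SNAP-549-labelled MS2 coat protein was titrated from 0.7 or 1.5 nM, doubling to 3 µM, without and then with constant ligand, in 100 mM Tris-HCl pH 7.5, 80 mM KCl, 4 mM MgCl2, BSA, DTT, yeast tRNA and Tween-20. Per-cluster binding curves were fitted to green signal normalised to red-channel RNA signal and control-cluster median Fmax. The apparent Kd is the median of the filtered fits.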

[1] = designed as: OFF switch for flavin mononucleotide, no ligand
[2] = ligand present: flavin mononucleotide, designed as: OFF switch for flavin mononucleotide
[3] = designed as: ON switch for flavin mononucleotide, no ligand
[4] = ligand present: flavin mononucleotide, designed as: ON switch for flavin mononucleotide

Sequence | apparent Kd [1] [µM] | apparent Kd [2] [µM] | apparent Kd [3] [µM] | apparent Kd [4] [µM]
UUUAUAAAGAUAGGAUAUUGUAUUAUAAUUAAAUAAGAAGGAUCACACAUGAGGAUCACCCAUGUAUGAGGAUCACCCAUGUAU | 0.0158 | 0.0145 | – | –
UUUAUGGGACAGAAGGGCAUUUACAUGAGGAUCACCCAUGUUCAUCAUUGCAGGAUAUGUAUAACAUGAGGAUCACCUAUGUAC | – | – | 0.604 | 0.106
UUUAUGUCAGGAUAUGAGUAGUAGAACAAUAGUACUACUACUCAGAAGGGACAUGAGGAUCACCCAUGUUCUUC | 0.0167 | 0.0466 | – | –
UUUAUGUCAGGAUAUGAUUAGAUCUACUUUUGUAGAUCUAAUCAGAAGGGACAUGAGGAUCACCCAUGUAGUUU | 0.126 | 0.236 | – | –
UUUCAGCAAGGAUAUACGGGCUGUGCUUUUCAUUUCUUACAACAUGAGGAUCACCCAUGUAGAAGGUGCUUCUU | 0.297 | 0.736 | – | –
UUUCCUGAAGGAUAUUAAGAGCCAGACAUGAGGAUCACCCAUGUUCCUACAACGAACCUCUAAGAAGGUCAGGGCU | 0.0209 | 0.021 | – | –
UUUCGGCUAGGAUAUCUGUGCUCGGACAUGAGGAUCACCCAUGUGCGUCAUCACGGAGCCGGAGAAGGAGCUCGUA | 0.0158 | 0.02 | – | –
UUUCUUGGGCAAGGAUAUCCUGUGCGGUUCCGGCUCGUGUCUGUCACAUGAGGAUCACCCAUGUGGGAGAAGGUGCCUGCGGUU | 0.00626 | 0.00664 | – | –
UUUGAUUAAGUGAGGAUAUACUGUUUGUAUUGAUUGUAGAAGGUACAUGAGGAUCACCCAUGUUUAGUAUUUAU | 0.0205 | 0.02 | – | –
UUUGGGAGCACAGGAUAUGGCACCUCGAAGGCGCCAGAAGGGUGAUUCUGUUGGUGGCCACAUGAGGAUCACCCAUGUGCCUCC | – | – | 0.0295 | 0.0369
UUUGUAAUGUCAGGAUAUUUUAUAAGUCAUACUGAAGAAGGGAUAAUUAUACUCAUGUACAUGAGGAUCACCCAUGUUAAAUAU | – | – | 0.0436 | 0.0336
UUUGUACAUGAGGAUCACCCAUGUGAGGAUAUGCUUUAUUAUUAUUAUUAUUAUUAUUGCAGAAGGCACGUUGU | 0.0697 | 0.0982 | – | –
UUUGUUGUUGUGAGGAUAUACUGUUUGUUUUGUUUGUAGAAGGUACAUGAGGAUCACCCAUGUUGGUUGUUUUU | 0.0264 | 0.0251 | – | –
UUUUAACAUGAGGAUCACCCAUGUGAGGAUAUCGAAAUUUAUAUUAAUAUUAAUUUAACGAGAAGGCACAUUUU | 0.101 | 0.0937 | – | –
UUUUAACAUGAGGAUCACCCAUGUGAGGAUAUCGAAAUUUAUAUUAAUAUUUUUAUAACGAGAAGGCACAUUUU | 0.0701 | 0.0752 | – | –
UUUUAACAUGAGGAUCACCCAUGUGAGGAUAUCGAAAUUUAUAUUUAUAUUAAUUAAACGAGAAGGCACAUUUU | 0.0909 | 0.11 | – | –
UUUUAACAUGAGGAUCACCCAUGUGAGGAUAUCGAAAUUUAUAUUUAUAUUUAUAAAACGAGAAGGCACAUUUU | 0.103 | 0.119 | – | –
UUUUAACAUGAGGAUCACCCAUGUGAGGAUAUCGAAAUUUUUAUUAAUAUUAAUAAAACGAGAAGGCACAUUUU | 0.056 | 0.0693 | – | –
UUUUAAUAAAAGAAGGAGCACUACAUGAGGAUCACCCAUGUGUUAGUAGUUAGGAUAUUUAAUAACAUGAGGAUCACCCAUGUA | – | – | 0.194 | 0.0869
UUUUAAUAAGAGAAGGAGCACUACAUGAGGAUCACCCAUGUGUUAGUAGUUAGGAUAUUUAAUAACAUGAGGAUCACCCAUGUA | – | – | 0.167 | 0.0742
UUUUAAUAAGAGAAGGAGCACUUCAUGAGGAUCACCCAUGUGUUAGUAGUUAGGAUAUUUAAUAACAUGAGGAUCACCCAUGUC | – | – | 0.159 | 0.123
UUUUUACAUGAGGAUCACCCAUGUCAGGAUAUCAUUAUAUUUUAUUAUUUUAUUUAUAUGAGAAGGGACUAUUA | 0.0877 | 0.0601 | – | –
UUUUUAUAACAAGGAUAUACUAAACAUGAGGAUCACCCAUGUAAUAUUAUGAGUGAGAGAGAUAAGUAGAAGGUGUAUUAUUUU | 0.1 | 0.137 | – | –
UUUUUAUAAGAGAAGGAGGACUUCAUGAGGAUCACCCAUGUGUUAGUACUUAGGAUAUUUGAUAACAUGAGGAUCACCCAUGUC | – | – | 0.0314 | 0.0281
UUUUUCUGCUGAGGAUAUUGCUCGUGCGUACAUGAGGAUCACCCAUGUGUCUUGAUCCUCUUCUGCAAGAAGGCAGCUCUCUCU | 0.403 | 0.155 | – | –
UUUUUUGUACAAGGAUAUCUAUUAUAUUCACGUCCUACAUGAGGAUCACCCAUGUUAUAUAUUUUAGAGAAGGUGUAUUGUCUG | – | – | 0.0317 | 0.0355

From the EternaBench riboswitch data
